Data as given in ChEMBL document CHEMBL3608243, “Synthesis of novel cationic spermine-conjugated phosphotriester oligonucleotide for improvement of cell membrane permeability” (Bioorg Med Chem Lett, 2015).

Assays:
A549 = assay: Permeability in human A549 cells assessed as relative fluorescence intensity at 10 uM incubated for 8 hrs at 37 degC in presence of serum free medium by spectrofluorometry; format: ADME, cell-based; conditions: a549, 8 h
Summary of the method: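 A549 cells exposed to TAMRA-labeled oligonucleotides (in 10 mM Tris–HCl, 1 mM EDTA, pH 8) without transfection reagent; after incubation, PBS wash, lysis and lysate fluorescence read on a spectrofluorometer; n = 4.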

[1] = Solubility in water; format: physicochemical; conditions: buffer
[2] = Stability assessed as snake venom phosphodiesterase-mediated compound degradation at 5 nmol incubated for 180 mins by reversed-phase HPLC method; format: ADME; conditions: serpentes, 3 h
Summary of the method: (§1)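 Dimers incubated with snake venom phosphodiesterase or in 10% fetal bovine serum, then reactions analysed by reversed-phase HPLC; peak areas of intact dimer used to give the fraction of intact dimer over time.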

Serum = assay: Stability in 10% FBS assessed as compound degradation at 5 nmol incubated for 180 mins by reversed-phase HPLC method; format: ADME, cell-free, Bos taurus; conditions: cattle, 3 h; summary of the method: as §1
[3] = Stability in 28% NH3 aq, 55 degC incubated for 8 hrs assessed as compound degradation in to PDE dimer d(TpT) by reversed-phase HPLC method; format: physicochemical
Summary of the method: (§2)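 Untreated and treated dimers compared by reversed-phase HPLC on a C18 column, eluted with a linear 5–25% acetonitrile gradient over 20 min in 50 mM triethylammonium acetate, pH 7.0.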

[4] = Stability in 28% NH3 aq, incubated for 2 hrs at room temperature assessed as compound degradation by reversed-phase HPLC method; format: physicochemical; summary of the method: as §2

## CCOP(=O)(OC[C@H]1O[C@@H](n2cc(C)c(=O)[nH]c2=O)C[C@@H]1OP(=O)(OCC)OC[C@H]1O[C@@H](n2cc(C)c(=O)[nH]c2=O)C[C@@H]1OP(=O)(OCC)OC[C@H]1O[C@@H](n2cc(C)c(=O)[nH]c2=O)C[C@@H]1OP(=O)(OCC)OC[C@H]1O[C@@H](n2cc(C)c(=O)[nH]c2=O)C[C@@H]1OP(=O)(OCC)OC[C@H]1O[C@@H](n2cc(C)c(=O)[nH]c2=O)C[C@@H]1OP(=O)(OCC)OC[C@H]1O[C@@H](n2cc(C)c(=O)[nH]c2=O)C[C@@H]1OP(=O)(OCC)OC[C@H]1O[C@@H](n2cc(C)c(=O)[nH]c2=O)C[C@@H]1OP(=O)(OCC)OC[C@H]1O[C@@H](n2cc(C)c(=O)[nH]c2=O)C[C@@H]1OP(=O)(OCC)OC[C@H]1O[C@@H](n2cc(C)c(=O)[nH]c2=O)C[C@@H]1OP(=O)(O)OCCC(O)COCCCNC(=O)c1ccc(C(=O)O)c(C2=C3C=CC(=[N+](C)C)C=C3OC3C=C(N(C)C)C=CC23)c1)O[C@H]1C[C@H](n2cc(C)c(=O)[nH]c2=O)O[C@@H]1COP(=O)(O)O (stereo partly drawn)
A549
  Flu intensity: 16

## CCOP(=O)(OC[C@H]1O[C@@H](n2cc(C)c(=O)[nH]c2=O)C[C@@H]1OP(=O)(OCC)OC[C@H]1O[C@@H](n2cc(C)c(=O)[nH]c2=O)C[C@@H]1OP(=O)(OCC)OC[C@H]1O[C@@H](n2cc(C)c(=O)[nH]c2=O)C[C@@H]1OP(=O)(OCC)OC[C@H]1O[C@@H](n2cc(C)c(=O)[nH]c2=O)C[C@@H]1OP(=O)(OCC)OC[C@H]1O[C@@H](n2cc(C)c(=O)[nH]c2=O)C[C@@H]1OP(=O)(OCC)OC[C@H]1O[C@@H](n2cc(C)c(=O)[nH]c2=O)C[C@@H]1OP(=O)(OCC)OC[C@H]1O[C@@H](n2cc(C)c(=O)[nH]c2=O)C[C@@H]1OP(=O)(OCC)OC[C@H]1O[C@@H](n2cc(C)c(=O)[nH]c2=O)C[C@@H]1OP(=O)(OCC)OC[C@H]1O[C@@H](n2cc(C)c(=O)[nH]c2=O)C[C@@H]1OP(=O)(O)OCCC(O)COCCCNC(=O)c1ccc(C(=O)O)c(C2=C3C=CC(=[N+](C)C)C=C3OC3C=C(N(C)C)C=CC23)c1)O[C@H]1C[C@H](n2cc(C)c(=O)[nH]c2=O)O[C@@H]1COP(=O)(O)OCCCCNCCCNCCCCNCCCNCCCCO (stereo partly drawn)
[1]
  solubility: soluble
A549
  Flu intensity: 33.1

## Cc1cn([C@H]2C[C@H](OP(=O)(O)OC[C@H]3O[C@@H](n4cc(C)c(=O)[nH]c4=O)C[C@@H]3O)[C@@H](CO)O2)c(=O)[nH]c1=O
[2]
  Stability: Unstable
Serum
  Stability: Unstable

## Cc1cn([C@H]2C[C@H](OP(=O)(O)OC[C@H]3O[C@@H](n4cc(C)c(=O)[nH]c4=O)C[C@@H]3OP(=O)(O)OC[C@H]3O[C@@H](n4cc(C)c(=O)[nH]c4=O)C[C@@H]3OP(=O)(O)OC[C@H]3O[C@@H](n4cc(C)c(=O)[nH]c4=O)C[C@@H]3OP(=O)(O)OC[C@H]3O[C@@H](n4cc(C)c(=O)[nH]c4=O)C[C@@H]3OP(=O)(O)OC[C@H]3O[C@@H](n4cc(C)c(=O)[nH]c4=O)C[C@@H]3OP(=O)(O)OC[C@H]3O[C@@H](n4cc(C)c(=O)[nH]c4=O)C[C@@H]3OP(=O)(O)OC[C@H]3O[C@@H](n4cc(C)c(=O)[nH]c4=O)C[C@@H]3OP(=O)(O)OC[C@H]3O[C@@H](n4cc(C)c(=O)[nH]c4=O)C[C@@H]3OP(=O)(O)OC[C@H]3O[C@@H](n4cc(C)c(=O)[nH]c4=O)C[C@@H]3OP(=O)(O)OCCC(O)COCCCNC(=O)c3ccc(C(=O)O)c(C4=C5C=CC(=[N+](C)C)C=C5OC5C=C(N(C)C)C=CC45)c3)[C@@H](COP(=O)(O)OCCCCNCCCNCCCCNCCCNCCCCO)O2)c(=O)[nH]c1=O (stereo partly drawn)
A549
  Flu intensity: 5.45

## Cc1cn([C@H]2C[C@H](OP(=O)(O)OC[C@H]3O[C@@H](n4cc(C)c(=O)[nH]c4=O)C[C@@H]3OP(=O)(O)OC[C@H]3O[C@@H](n4cc(C)c(=O)[nH]c4=O)C[C@@H]3OP(=O)(O)OC[C@H]3O[C@@H](n4cc(C)c(=O)[nH]c4=O)C[C@@H]3OP(=O)(O)OC[C@H]3O[C@@H](n4cc(C)c(=O)[nH]c4=O)C[C@@H]3OP(=O)(O)OC[C@H]3O[C@@H](n4cc(C)c(=O)[nH]c4=O)C[C@@H]3OP(=O)(O)OC[C@H]3O[C@@H](n4cc(C)c(=O)[nH]c4=O)C[C@@H]3OP(=O)(O)OC[C@H]3O[C@@H](n4cc(C)c(=O)[nH]c4=O)C[C@@H]3OP(=O)(O)OC[C@H]3O[C@@H](n4cc(C)c(=O)[nH]c4=O)C[C@@H]3OP(=O)(O)OC[C@H]3O[C@@H](n4cc(C)c(=O)[nH]c4=O)C[C@@H]3OP(=O)(O)OCCC(O)COCCCNC(=O)c3ccc(C(=O)O)c(C4=C5C=CC(=[N+](C)C)C=C5OC5C=C(N(C)C)C=CC45)c3)[C@@H](COP(=O)(O)O)O2)c(=O)[nH]c1=O (stereo partly drawn)
A549
  Flu intensity: 1

## CCOP(=O)(OC[C@H]1O[C@@H](n2cc(C)c(=O)[nH]c2=O)C[C@@H]1O)O[C@H]1C[C@H](n2cc(C)c(=O)[nH]c2=O)O[C@@H]1CO (stereo partly drawn)
[3]
  Stability: Stable
[4]
  Stability: Stable
[2]
  Stability: Stable
Serum
  Stability: Stable

## COP(=O)(OC[C@H]1O[C@@H](n2cc(C)c(=O)[nH]c2=O)C[C@@H]1O)O[C@H]1C[C@H](n2cc(C)c(=O)[nH]c2=O)O[C@@H]1CO (stereo partly drawn)
[3]
  Stability: Unstable
[4]
  Stability: Unstable
